# From PubChem BioAssay
# M4 PAM – potentiates acetylcholine response at human M4 receptor. CHO-K1 hM4/Gqi5, Fluo-8 calcium fluorescence, ACh EC20; 0% = ACh EC20, 100% = maximal ACh. activation, % at 3 µM. 0.4% of 360,000 active;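 active = activation above its plate's cutoff, the mean activation of sample wells plus 3 SD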
# Target sequence (P08173 whole entry, looked up): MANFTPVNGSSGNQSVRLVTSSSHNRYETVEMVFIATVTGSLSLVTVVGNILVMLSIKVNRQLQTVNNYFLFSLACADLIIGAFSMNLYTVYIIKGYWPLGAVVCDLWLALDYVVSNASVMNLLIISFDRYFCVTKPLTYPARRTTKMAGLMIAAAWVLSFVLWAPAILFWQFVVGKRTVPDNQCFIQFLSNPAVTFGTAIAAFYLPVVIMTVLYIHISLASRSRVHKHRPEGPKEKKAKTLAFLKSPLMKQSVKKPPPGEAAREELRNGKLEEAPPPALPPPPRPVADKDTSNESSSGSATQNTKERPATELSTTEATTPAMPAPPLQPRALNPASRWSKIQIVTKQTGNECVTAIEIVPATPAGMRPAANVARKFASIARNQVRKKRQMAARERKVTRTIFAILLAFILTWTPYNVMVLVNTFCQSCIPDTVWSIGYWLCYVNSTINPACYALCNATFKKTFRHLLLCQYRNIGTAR
# M5 ag – agonists of human muscarinic M5 receptor (CHRM5); CHO-K1 hM5 cells, Fluo-8 calcium fluorescence; 0% DMSO wells, 100% maximal acetylcholine response; activation, % at 3 µM; 0.19% of 360,000 active;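 active = activation above the run's mean over test compounds plus 3 SD, cut at about 23% in these data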;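 note: signal is peak over basal fluorescence ratio across the kinetic read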
# M4 ag – CHRM4 agonism in calcium assay | P08173 | 0.14% of 360,000 active | activation, % at 3 µM | CHO-K1 hM4/Gqi5, Fluo-8 calcium fluorescence; vehicle 0%, full acetylcholine response 100%;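 active = activation above the run mean over all test wells plus 3 SD, cut at about 32% in these data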;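 note: peak over basal fluorescence ratio per well then scaled between controls; 0% = DMSO wells and 100% = acetylcholine at EC100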
# CHRM4 antagonist – CHRM4 antagonism in calcium assay. CHO-hM4 cells, ACh EC80, Fluo-8 calcium fluorescence. inhibition, % at 3 µM. 0.73% of 360,000 active. AID 624125;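 active = inhibition above its plate's cutoff, the mean inhibition of sample wells plus 3 SD, cut at about 27% in these data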;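 note: 0% = acetylcholine EC80 with DMSO and 100% = DMSO without agonist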
# M5 antag – blocks acetylcholine activation of human M5 receptor; inhibition, % at 3 µM; 0.59% of 360,000 active; P08912; CHO-hM5 cells, Fluo-8 calcium fluorescence, ACh EC80; AID 624040;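 active = inhibition above a per-plate cutoff, the mean of that plate's test compounds plus 3 SD, cut at about 27% in these data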;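 note: 0% = acetylcholine EC80 with DMSO and 100% = DMSO without agonist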
# CHRM5 PAM – potentiates acetylcholine response at human M5 receptor; P08912; CHO-K1 hM5, Fluo-8 calcium, ACh EC20 PAM; 0% = ACh EC20, 100% = ACh EC100; activation, % at 3 µM; 0.3% of 360,000 active;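 active = activation above the run cutoff, the mean activation of all test compounds plus 3 SD, cut at about 18% in these data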
#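 Assay system: CHO-K1 hM5 cells. Also added: acetylcholine at EC20 concentration, added after compound. Dosing: 3 µM, single dose. Times: compound preincubation 140 s before EC20 acetylcholine addition. Signal: Fluo-8 calcium fluorescence. Measure: % activation relative to EC20 and EC100 ACh responses. Repeats: singlicate, one well per test compound.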
# * marks the source's active call; other numbers are inactive results. This is a sample that favours compounds with a hit; in the whole collection about 1.8% have one here.
SMILES,M4 PAM,M5 ag,M4 ag,CHRM4 antagonist,M5 antag,CHRM5 PAM
CCCCCCn1c(=O)c(C(=O)Nc2ncccc2C)c(O)c2ccccc21,-1.5,1.3,1.2,0.8,-2.3,2.8
COC(=O)C1=C(c2ccc(Cl)c(C(F)(F)F)c2)C[C@@H]2CC[C@H]1N2C(=O)NCCOc1ccccc1,-3.1,-2.6,1.3,0.7,11.0,-0.5
CN1CCCC(C(O)(c2ccccc2)c2ccccc2)C1 (stereo unspecified),-18.4,-19.8,0.6,-11.3,-2.2,-13.6
COc1ccc2c(c1)c(C(=O)C(C)N1CCCCC1)c(C)n2C (stereo unspecified),-1.3,2.4,17.7,1.4,6.8,-7.2
CC(Cc1ccccc1Sc1ccccc1)N(C)C (stereo unspecified),-40.5,-7.1,3.4,92.2*,98.9*,-20.7
COc1ccc(Br)cc1CN1CCN(CCO)CC1,8.2,-3.8,1.0,5.1,-1.9,5.4
C#CCN(C)[C@H](C)Cc1ccccc1,-4.1,-0.1,0.5,-6.6,-0.7,-3.8
CNc1cc(Cl)c2nonc2c1[N+](=O)[O-],-6.2,-5.5,-1.8,34.0*,15.2,-7.3
CNC(=O)Oc1cc2c(cc1C(C)(C)C)CCC2,10.1,-11.0,-2.8,-12.3,13.5,1.4
CC1=CC2OC3CC4OC(=O)C=CC=CC(C(C)O)OCC(O)C5(C)OC5C(=O)OCC2(CC1O)C4(C)C31CO1 (stereo unspecified),1.7,-2.6,0.1,1.7,9.7,-5.0
O=C(NC1CC2CCCC(C1)N2)c1ccccc1 (stereo unspecified),-10.4,-19.1,1.3,10.1,3.2,-1.6
COc1ccc(CCC(=O)N2C[C@H]3C[C@@H](C2)c2cccc(=O)n2C3)cc1,9.2,0.5,-0.3,-9.0,6.3,3.3
O=C(Nc1cccc(Cl)c1)OC1CN2CCC1CC2 (stereo unspecified),-36.4,8.8,15.0,8.3,29.1*,-26.7
CCN(CC)CCCOC(=O)C(OC)(c1ccccc1)c1ccccc1,-19.9,-7.1,0.7,53.4*,56.0*,-22.7
COc1ccc(-n2c(/C=C3/C(=O)Nc4ccccc43)nc3ccccc3c2=O)cc1,4.1,4.8,3.4,97.1*,0.8,-1.1
Cc1cc(C=O)c(C)n1CC1CCCO1 (stereo unspecified),4.2,-6.8,0.6,-9.0,-11.4,18.4*
CC(C)(C)c1ccc(CSc2cnn(C(C)(C)C)c(=O)c2Cl)cc1,-3.5,11.9,11.8,11.5,27.8*,-11.5
CN(C)c1ccc(-[n+]2c(-c3ccccc3)cc(-c3ccccc3)cc2-c2ccccc2)cc1,-21.1,-4.1,18.0,56.0*,78.4*,-16.4
NC(=O)c1ccc(N)nc1,-4.3,0.3,-0.3,2.0,2.2,0.9
Cc1ccc(-c2cc(-c3ccc(C)cc3)[n+](-c3ccc(C(=O)[O-])cc3)c(-c3ccc(C)cc3)c2)cc1,4.2,-8.8,0.1,-0.8,6.2,0.5
CCOP(=O)(OCC)C(NC(=O)c1cccc([N+](=O)[O-])c1)C(Cl)(Cl)Cl (stereo unspecified),-5.4,2.7,0.6,-10.0,1.4,2.7
CCOC(C(=O)OCC(O)CN(CC)CC)(c1ccccc1)c1ccccc1 (stereo unspecified),-3.3,-12.7,1.5,8.0,-0.9,-9.5
COC(=O)C1=C(C(=O)OC)C2OC1c1cc3ccccc3cc12,-10.1,0.1,14.2,96.4*,17.0,-7.0
CC1(C)CN(S(=O)(=O)OCC(Cl)(Cl)Cl)C(=O)N1,11.3,-4.4,1.0,4.2,8.4,4.7
Cc1ccc(C(=O)N/C(=C\Cl)P(=O)(c2ccccc2)c2ccccc2)cc1,1.0,-3.4,0.7,-4.9,-12.7,0.6
SMILES,M4 PAM,M5 ag,M4 ag,CHRM4 antagonist,M5 antag,CHRM5 PAM
Cc1ccc(-c2cc(-c3ccc(C)cc3)[n+](-c3ccccc3)c(-c3ccc(C)cc3)c2)cc1,-21.3,-3.1,30.5,64.5*,30.7*,-43.2
CCCCn1c(=O)c(C(=O)Nc2ncccc2C)c(O)c2ccccc21,-6.5,8.7,33.4*,5.5,4.0,-2.1
O=C(Nc1ccc(Cl)cc1)OC1CN2CCC1CC2 (stereo unspecified),-33.8,-12.5,20.6,16.6,31.2*,-29.8
O=S(=O)(NC1CN2CCC1CC2)c1ccc(Cl)cc1 (stereo unspecified),0.2,-7.2,0.6,0.9,17.0,-2.7
O=c1[nH]c2ccccc2n1C1CCN(C(CCc2ccccc2)c2nnnn2Cc2ccccc2)CC1 (stereo unspecified),-8.0,8.8,19.5,21.1,6.0,-14.3
Nc1cc(C(=O)Nc2ccc(Cl)cc2)ccc1N1CC2CC(C1)c1cccc(=O)n1C2 (stereo unspecified),-8.6,-4.0,6.4,-10.4,-6.2,3.8
CCC(CO)(C(=O)OC1C[N+]2(C)CCC1CC2)c1ccccc1 (stereo unspecified),-25.3,-10.8,-0.6,98.5*,98.9*,-18.6
O=c1[nH]c2ccccc2n1C1CCN(C(c2cccs2)c2nnnn2Cc2ccccc2)CC1 (stereo unspecified),-5.2,2.1,9.5,14.2,6.7,-9.3
C=CCNC(=S)Nc1ccc(OC(=O)Nc2ccc(Cl)c(Cl)c2)cc1,-9.2,-0.1,8.9,22.4,28.0*,-9.1
CCCCCC[N+](=O)[O-],-5.9,1.4,0.4,-3.6,-3.4,0.1
CSCCC(c1nnnn1Cc1ccccc1)N1CCC2(CC1)C(=O)NCN2c1ccccc1 (stereo unspecified),-13.6,44.1*,25.0,1.6,-1.2,0.2
CCC(C)C12CN3CCN(CC(C)(C3)C1O)C2 (stereo unspecified),-0.7,-2.2,0.6,1.4,7.8,-0.1
CCOC(=O)C1SC2(C(F)(F)F)CC1(O)c1c(C)cc(C)nc1O2 (stereo unspecified),45.3*,0.1,-2.0,-15.6,-7.2,14.1
CCOC(=O)c1cccc(-[n+]2c(-c3ccccc3)cc(-c3ccccc3)cc2-c2ccccc2)c1,-10.8,-11.7,2.7,26.8*,24.2,-32.5
O=C(CF)NC(NC(=S)Nc1ccccc1O)C(Cl)(Cl)Cl (stereo unspecified),20.1*,-0.2,1.4,-12.0,6.5,4.2
COc1ccc(-n2nnnc2C(c2ccccc2)N2CCC(n3c(=O)[nH]c4ccccc43)CC2)cc1 (stereo unspecified),-12.0,6.0,18.9,24.8,22.5,-18.2
CC(=O)c1ccc(NC(=O)N2C[C@H]3C[C@@H](C2)c2cccc(=O)n2C3)cc1,3.2,1.6,0.3,-0.3,4.3,-1.8
CCOC(=O)CNC(=O)CSP(=S)(OCC)OCC,32.8*,5.3,1.2,-0.6,-6.1,-2.0
Cc1cc(N(CCCl)CCCl)ccc1C=Cc1ccncn1,-8.2,22.7,35.5*,1.3,12.6,-23.8
